Assay outcomes from PubChem BioAssay.
The list is not random: actives were taken first. Their share in the collection is about 3.5%.
sEH inhibitor = soluble epoxide hydrolase inhibitors, primary screen, biochemical, human sEH; inhibition, % at 2 µM; recombinant human sEH enzymatic activity assay; Bifunctional epoxide hydrolase 2 (Homo sapiens), P34913; AID 707, 2007; 91,000 tested, 0.34% active; in the data active = inhibition above about 80%
Target sequence (P34913 whole entry, looked up): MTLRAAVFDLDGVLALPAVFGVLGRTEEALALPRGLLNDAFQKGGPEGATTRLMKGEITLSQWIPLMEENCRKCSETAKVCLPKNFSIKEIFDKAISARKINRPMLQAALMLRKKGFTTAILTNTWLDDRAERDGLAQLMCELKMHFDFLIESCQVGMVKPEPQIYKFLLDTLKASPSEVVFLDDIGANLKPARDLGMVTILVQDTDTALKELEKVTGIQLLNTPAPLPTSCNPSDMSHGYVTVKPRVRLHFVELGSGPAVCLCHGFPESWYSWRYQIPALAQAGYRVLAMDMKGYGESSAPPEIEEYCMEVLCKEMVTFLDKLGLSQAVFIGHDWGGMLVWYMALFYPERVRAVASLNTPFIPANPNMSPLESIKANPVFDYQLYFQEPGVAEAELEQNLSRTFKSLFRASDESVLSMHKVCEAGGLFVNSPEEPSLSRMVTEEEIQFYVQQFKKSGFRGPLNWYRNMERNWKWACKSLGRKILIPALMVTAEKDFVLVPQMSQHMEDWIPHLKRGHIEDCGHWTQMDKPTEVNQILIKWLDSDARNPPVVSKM
sEH activator = soluble epoxide hydrolase activators, primary screen, biochemical, human sEH. AID 717, 2007. purified human sEH enzymatic activity, activator screen. activation, % at 2 µM. Bifunctional epoxide hydrolase 2 (Homo sapiens), P34913. 91,000 tested, 0.04% active; in the data active = activation above about 37%
Rev-RRE block = HIV-1 Rev-RRE binding inhibitors, primary screen, biochemical, FRET, protein-RNA interaction; Rev peptide-RRE RNA binding; 97,000 tested, 0.79% active; AID 704, 2007; inhibition, % at 8 µM; P05866;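 active = inhibition above the screen-wide mean plus 3 SD, cut at about 35% in these data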;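 note: 0% = median DMSO wells and 100% = median Neomycin B control wells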
Target sequence (P05866 whole entry, looked up): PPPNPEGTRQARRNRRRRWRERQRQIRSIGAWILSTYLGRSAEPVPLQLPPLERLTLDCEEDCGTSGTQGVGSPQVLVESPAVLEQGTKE
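assay system = Cy5-tagged RRE RNA duplex with fluorescein-tagged Rev peptide | incubation = 5 + 15 min at 25 °C | also added = labelled Rev peptide | measure = % inhibition of FRET ratio versus controls | benchmarks = DMSO wells as 0% and neomycin B wells as 100% inhibition | measured by = FRET fluorescence readout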
ERa coact pot = enhancers of ERα–SRC-1 coactivator binding, primary screen, biochemical, TR-FRET, ERα LBD, low estradiol; Estrogen receptor (Homo sapiens), P03372; TR-FRET ERalpha-LBD/SRC-Cy5 coactivator binding, 2 h; 100 = basal binding, no effect; coactivator binding (% of control), % at 25.6 µM; 86,000 tested, 1.3% active; AID 639, 2007; in the data active = activity above about 200%;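 note: binding measured in presence of low estradiol as agonist stimulus; 0% = peptide alone without receptor and 100% = receptor with peptide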
ERb coact inh = inhibitors of ERβ-SRC1 coactivator interaction, primary screen, biochemical, TR-FRET, ERβ LBD, SRC-1 peptide; Estrogen receptor beta (Homo sapiens), Q92731; AID 633, 2007; 86,000 tested, 1.3% active; inhibition, % at 25.6 µM; TR-FRET ER-beta LBD / SRC1-Cy5 peptide binding; receptor agonist-loaded with 1 µM estradiol;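 active = compounds whose percent inhibition of the receptor-coactivator binding signal exceeds about 50% in the single-dose screen, limit read from the data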;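 note: 0% = receptor plus peptide wells without compound and 100% = peptide-only wells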
ERa coact inh = ERα–SRC-1 coactivator interaction inhibitors, primary screen, biochemical, TR-FRET, ERα LBD, estradiol-bound. 86,000 tested, 1.7% active. TR-FRET ER-alpha LBD / SRC-1 peptide. inhibition, % at 25.6 µM; in the data active = inhibition above about 50%;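 note: 0% = receptor plus peptide control and 100% = peptide only without receptor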
Numbers without * were called inactive; . = no result given; [ ] = remark or other dose.

SMILES | sEH inhibitor | sEH activator | Rev-RRE block | ERa coact pot | ERb coact inh | ERa coact inh
COc1cc(CC(=O)OCC(=O)Nc2ncc(Cl)cc2Cl)cc(OC)c1OC | 10 | -10 | 7 | 67 | 40 | 45
Cc1ccc(S(=O)(=O)c2cc3c(=O)n4ccccc4nc3n(CC3CCCO3)c2=N)cc1C (configuration not stated) | . | . | . | 105 | -1 | 2
Cc1ccc(C(=O)NCc2ccco2)cc1Br | -2 | 5 | 4 | 86 | 5 | 9
CCOC(=O)c1cc(C#N)c(SCC(=O)c2cc(C#N)c(SC)nc2C)nc1C | . | . | . | 288* | 32 | 35
COc1cc(/C=C(\C#N)c2nc3c(s2)CCCC3)ccc1O | -20 | 18 | 72* | . | . | .
CCn1c(C)c(C(C)=O)c(N2CCN(c3ccccc3)CC2)nc1=S | 9 | -10 | 42* | 104 | -1 | -1
CCCCc1cc(=O)oc2cc(OCC(=O)N3CCc4ccccc43)ccc12 | -10 | 11 | 11 | 200* | 15 | 18
Cc1ccc(S(=O)(=O)c2cc3c(=O)n4ccccc4nc3n(Cc3ccco3)c2=N)cc1C | 7 | -7 | 15 | 38 | 50*[fluorescence artefact?] | 75*[fluorescence artefact?]
CSc1nc(=O)n(-c2ccccc2)c(C)c1C(C)=O | 4 | -2 | 2 | 113 | 3 | 4
COC(=O)c1ccc(CSc2nc3c(cnn3-c3ccc(F)cc3)c(=O)[nH]2)o1 | 8 | -4 | 6 | 517* | 21 | -21
Cc1c(Cl)c(C(F)(F)F)nn1CC(=O)NCc1ccccc1 | 2 | 2 | 7 | 95 | -4 | -7
O=c1[nH]c2ccc(Br)cc2c(-c2ccccc2)c1CN1CCOCC1 | -2 | 1 | 12 | 89 | -3 | 4
O=C(Nc1ccc(Cc2ccncc2)cc1)C1CCC(N2C(=O)C3C4C=CC(C5CC45)C3C2=O)CC1 (configuration not stated) | 86* | -87 | 2 | 105 | -2 | -3
CSc1cc(-c2ccc(Cl)cc2)n(Cc2ccccc2)c(=O)c1C#N | -20 | 19 | 7 | 164 | 35 | 54*[fluorescence artefact?]
COC(=O)c1ccc(C(=O)OC)c(NC(=O)c2cc3ccccc3o2)c1 | 4 | -1 | 18 | 364*[fluorescence artefact?] | 19 | 15
Cc1cc(-c2nnc3sc(C4CCCCC4)nn23)n[nH]1 | -6 | 4 | 0 | 93 | 3 | 5
COC(=O)c1ccc2c(c1)C(C)(C)C(/C=C/c1ccccc1O)=[N+]2C | -5 | 2 | 79*[fluorescence artefact?] | . | . | .
S=c1[nH]nc(-c2cccnc2)o1 | -5 | 7 | 4 | 118 | -2 | -13
COc1ccc(NS(=O)(=O)Cc2ccccc2Cl)cn1 | -8 | 9 | 1 | 129 | -3 | 0
CCCCNC(=O)Nc1ccon1 | 2 | -2 | 4 | 104 | 99*[fluorescence artefact?] | -3
COC(=O)c1ccccc1NC(=O)c1cc2ncc(Br)cn2n1 | -5 | 1 | -1 | 579*[fluorescence artefact?] | 33 | 27
CC(C)N1CC=C2C(C#N)=C(N)C(C#N)(C#N)[C@H](c3ccoc3)[C@H]2C1 | 8 | -4 | 107*[fluorescence artefact?] | . | . | .
Cc1nn2c(-c3cccc(NC(=O)CSc4nc5ccccc5o4)c3)nnc2c2ccccc12 | 3 | 0 | -5 | 200 | 55* | 69*[fluorescence artefact?]
Cc1ccc2cc3cc(C(=O)NCc4ccco4)oc3nc2c1 | -2 | -1 | 9 | 140 | 37 | 53*[fluorescence artefact?]
CCOC(=O)C1C(=O)NC(SCC(=O)OC)=C(C#N)C1c1ccccc1OCC (configuration not stated) | 3 | -5 | 4 | 99 | 2 | 10
SMILES | sEH inhibitor | sEH activator | Rev-RRE block | ERa coact pot | ERb coact inh | ERa coact inh
O=C(C1=C(O)C(=O)N(c2ncccn2)C1c1ccc(Cl)cc1)c1ccco1 (configuration not stated) | -3 | 3 | 32 | 110 | -1 | 3
CC(=O)c1cccc(NC(=O)CN(c2ccccc2F)S(C)(=O)=O)c1 | -16 | 15 | 6 | 102 | 2 | -3
Cn1c(=O)c2c(nc(SCC(=O)NCc3ccc4c(c3)OCO4)n2Cc2ccc(Cl)cc2)n(C)c1=O | -15 | 17 | 3 | 32 | 54*[fluorescence artefact?] | 85*[fluorescence artefact?]
O=C(CSc1nc(-c2ccccc2)nc2ccccc12)Nc1nccs1 | 18 | -19 | -1 | . | . | .
O=C(CCCOc1ccc(Cl)cc1Cl)NCCCO | . | . | . | 96 | -7 | -5
O=C(COC(=O)c1ccco1)NC1CCCCC1 | 12 | -9 | 4 | 108 | -8 | -5
CCOc1cccc2cc(-c3nnc(NCc4ccco4)s3)c(=O)oc12 | -7 | 9 | 27 | 75 | 49 | 53*
CCCCC(=O)Nc1c(O)c2ccccc2[nH]c1=O | . | . | . | 116 | 0 | 1
O=C(Cc1cccs1)NCCn1ccc2ccccc21 | . | . | . | 94 | -11 | -7
CCOC(=O)CSc1[nH]c(=O)cc(C)c1C#N | 2 | -1 | 2 | 109 | 0 | 13
CC1=CC(C)=Nc2ccccc2N1 | -13 | 7 | 47* | 103 | -11 | -3
CC(C)(C)Nc1cccccc1=O | -10 | 13 | 9 | 102 | 9 | -4
CCOc1ccc(-n2c(SCC(=O)Nc3nccs3)nc3c(c2=O)SCC3)cc1 | . | . | . | 78 | 48 | 77*[fluorescence artefact?]
CCNc1nnc(-c2ccccc2OC)s1 | 1 | -2 | -3 | 73 | 73*[fluorescence artefact?] | 6
O=C(Nc1ccc(F)cc1)NC1CCCCC1 | 77 | -77 | 9 | 106 | -7 | 2
COc1ccc2nc(NC(=O)c3cc(C)oc3C)sc2c1 | -8 | 13 | -1 | 208* | 4 | 12
CCn1cc(C(=O)N=c2sc3ccccc3n2C)c(=O)c2ccc(C)nc21 | 7 | -7 | 3 | 250* | 7 | 25
CN(C)c1ccc(/C=c2\sc3n(c2=O)CCCN=3)cc1 | -19 | 17 | 37* | 122 | 0 | -47
COc1ccc(OC)c(NC(=O)C(CC(=O)O)Cc2ccc(Cl)cc2)c1 (configuration not stated) | -7 | 7 | 5 | 106 | -12 | -8
O=C(NCCN1CCCCCC1)c1ccc(N2CCCC2=O)cc1 | 12 | -9 | 5 | 155 | 22 | 55*[fluorescence artefact?]
O=C(NCc1ccccc1)C(c1cccs1)N(Cc1cccs1)C(=O)c1cnccn1 (configuration not stated) | 0 | 2 | 9 | . | . | .
CCCSc1nnc(Cc2cc(=O)[nH]c(=O)[nH]2)n1-c1cc(C)ccc1C | 1 | -2 | 6 | 115 | -9 | -6
